Screening results as filed in PubChem.
KDM4C inh: KDM4C (human) demethylase inhibition | Q9H3R0 | GST-KDM4C 2-372, H3K9me3 peptide, LANCE TR-FRET | inhibition, % at 12.5 µM | hit rate 0.15% among 96,000 | AID 720574;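 active = mean replicate inhibition above about 25%, with at least 55% of replicates also reaching it, limit read from the data, passing the limit was not always enough; inconclusive = only one of those two conditions met; inactive = neither condition met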
Target sequence (Q9H3R0 2-372 limits assumed): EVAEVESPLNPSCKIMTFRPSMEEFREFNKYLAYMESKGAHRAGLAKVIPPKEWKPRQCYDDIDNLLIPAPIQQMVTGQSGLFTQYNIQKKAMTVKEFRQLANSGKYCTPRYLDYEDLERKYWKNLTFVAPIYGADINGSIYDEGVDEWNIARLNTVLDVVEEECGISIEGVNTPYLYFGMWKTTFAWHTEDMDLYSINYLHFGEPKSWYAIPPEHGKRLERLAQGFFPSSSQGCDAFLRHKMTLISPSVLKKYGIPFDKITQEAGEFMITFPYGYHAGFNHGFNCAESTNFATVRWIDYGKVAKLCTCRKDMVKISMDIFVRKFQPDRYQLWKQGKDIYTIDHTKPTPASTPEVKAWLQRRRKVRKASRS
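Material: GST-tagged GASC-1 (JMJD2C) catalytic fragment, aa 2-372 / Quantity: enzyme final amount 10 nM / Medium: HEPES buffer, pH 7.5, plus ascorbate / Doses: one test concentration per compound / Incubation: 30 min reaction, 60 min detection, RT / Measured by: LANCE TR-FRET / Read-out: inhibition from TR-FRET ratio decrease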
T cruzi growth-1: blocks T. cruzi growth in NIH3T3 culture. T. cruzi beta-gal in NIH3T3, GalScreen luminescence, 90 h. inhibition, % at 8.34 µM. hit rate 5.9% among 77,000;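 active = mean inhibition above about 93%, with at least 55% of replicates each passing it, limit read from the data, passing the limit was not always enough; inconclusive = only one of those two conditions holds; inactive = neither condition holds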
Pf Dd2 growth: blocks growth of Plasmodium falciparum Dd2 parasites; P. falciparum Dd2 growth, SYBR Green, 72 h; hits give low values; activity change, % at 10 µM; hit rate 2.3% among 94,000; AID 1159554; in the data active = activity change below about -80%; inconclusive = no clear call, values can overlap the other calls
IDH1 R132H inh: blocks human IDH1 R132H reductase activity. O75874. diaphorase/resazurin fluorescence, 60 min. hit rate 0.18% among 70,000. inhibition, % at 10 µM; in the data active = inhibition above about 34%; inconclusive = no clear call, values can overlap the other calls; inactive = below about 11%;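 also: 0% = DMSO and 100% = no enzyme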
Target sequence (O75874 whole entry R132H): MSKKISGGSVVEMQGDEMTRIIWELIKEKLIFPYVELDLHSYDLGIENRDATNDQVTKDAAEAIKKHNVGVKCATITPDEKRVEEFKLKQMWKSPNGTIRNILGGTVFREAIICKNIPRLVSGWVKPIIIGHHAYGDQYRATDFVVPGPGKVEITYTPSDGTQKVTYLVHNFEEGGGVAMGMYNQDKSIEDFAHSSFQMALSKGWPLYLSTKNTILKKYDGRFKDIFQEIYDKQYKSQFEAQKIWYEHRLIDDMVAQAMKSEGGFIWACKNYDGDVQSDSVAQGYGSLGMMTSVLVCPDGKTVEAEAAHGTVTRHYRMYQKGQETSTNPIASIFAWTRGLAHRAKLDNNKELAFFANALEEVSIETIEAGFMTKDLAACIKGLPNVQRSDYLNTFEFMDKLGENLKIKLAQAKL
T cruzi growth-2: Trypanosoma cruzi proliferation inhibition | shares compounds with T cruzi growth-1 | T. cruzi beta-gal in NIH3T3, GalScreen luminescence, 90 h | inhibition, % at 8.35 µM | hit rate 72% among 5,600;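 active = mean replicate inhibition above about 95% and at least 55% of replicates individually reaching it, limit read from the data; inconclusive = only one of the two criteria is met; inactive = neither criterion is met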
T cruzi growth-3: Trypanosoma cruzi proliferation inhibition. AID 651740. inhibition, % at 2.09 µM. T. cruzi beta-gal in NIH3T3, GalScreen luminescence, 90 h. shares compounds with T cruzi growth-1. hit rate 21% among 5,600;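 active = mean inhibition above about 95%, with at least 55% of replicates also reaching it, limit read from the data; inconclusive = meets just one of the two conditions; inactive = meets neither condition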;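 also: plate controls were neutral control median for no effect and positive control median for full effect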
NIH3T3 tox: NIH/3T3 (mouse) viability loss; shares compounds with T cruzi growth-1; NIH/3T3 viability, CellTiter-Glo ATP luminescence, 90 h; cytotoxicity (signal decrease), % at 8.35 µM; hit rate 14% among 5,600; AID 651742;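 active = mean signal decrease across replicates above about 35% based on untreated-well scatter, with enough replicates individually passing, limit read from the data; inconclusive = no rule stated though some were filed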;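 also: 0% = median of neutral control wells and 100% = median of positive control wells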
NIH3T3 tox 2: NIH/3T3 (mouse) viability loss; shares compounds with T cruzi growth-1; NIH/3T3 viability, CellTiter-Glo ATP luminescence, 90 h; inhibition, % at 24.9 µM; hit rate 56% among 5,600; AID 651744;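 active = mean loss of cell viability signal at or above a set limit, and enough replicates individually reaching it; inconclusive = meets only the mean limit or only the replicate share; inactive = meets neither condition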;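 also: 0% = median of neutral control wells and 100% = median of positive control wells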
* hit, by the source's call. In the library only some 5.8% were active in any assay of this set; here they are far more common.

Results for C[C@H](CO)N1C[C@H](C)[C@H](CN(C)Cc2ccc(-c3ccccc3)cc2)OCc2ccccc2-c2c(n(C)c3ccccc23)C1=O ?
KDM4C inh: -0.6; Pf Dd2 growth: inconclusive

Results for C[C@@H]1CN([C@@H](C)CO)C(=O)c2cc(NC(=O)Nc3ccc(C(F)(F)F)cc3)ccc2O[C@@H](C)CCCCO[C@H]1CN(C)S(=O)(=O)c1ccccc1 ?
KDM4C inh: -0.4; T cruzi growth-1: 109.3*; Pf Dd2 growth: -49.2; T cruzi growth-2: 103.4*; T cruzi growth-3: 113.8*; NIH3T3 tox: 14.2; NIH3T3 tox 2: 16.1

How did C[C@@H]1CN([C@H](C)CO)S(=O)(=O)c2ccc(-c3cccc(F)c3)cc2O[C@H]1CN(C)C(=O)c1cccc(F)c1 do in these assays?
KDM4C inh: -1.2; T cruzi growth-1: 82.7; Pf Dd2 growth: -57.4; IDH1 R132H inh: -14.8

Results for CCCC#Cc1ccc2c(c1)O[C@@H](CN(C)Cc1ccncc1)[C@H](C)CN([C@H](C)CO)S2(=O)=O ?
KDM4C inh: 7.7; T cruzi growth-1: 116.6*; Pf Dd2 growth: -69.8; IDH1 R132H inh: 7.0; T cruzi growth-2: 98.4*; T cruzi growth-3: 101.7*; NIH3T3 tox: 72.2*; NIH3T3 tox 2: 104.9*

How did C[C@@H]1CN([C@H](C)CO)S(=O)(=O)c2ccc(C3=CCCCC3)cc2O[C@H]1CN(C)Cc1ccccc1 do in these assays?
KDM4C inh: -2.7; T cruzi growth-1: 118.7*; Pf Dd2 growth: -52.6; IDH1 R132H inh: -0.1; T cruzi growth-2: 87.4; T cruzi growth-3: 101.1*; NIH3T3 tox: 78.3*; NIH3T3 tox 2: 105.8*

Results for C[C@H](CO)N1C[C@H](C)[C@H](CN(C)C(=O)Nc2ccc(C(F)(F)F)cc2)Oc2c(NC(=O)c3ccc(-c4nccs4)cc3)cccc2C1=O ?
KDM4C inh: -4.6; T cruzi growth-1: 116.0*; Pf Dd2 growth: -44.0; T cruzi growth-2: 102.0*; T cruzi growth-3: 71.6; NIH3T3 tox: 31.2; NIH3T3 tox 2: 83.8*

How did CCN(CC(=O)Nc1ccc(Br)cc1F)S(=O)(=O)c1ccc2ccccc2c1 do in these assays?
IDH1 R132H inh: 0.0

What do the screens show for `COc1ccc2c3c([nH]c2c1)[C@@H](CO)N(C(=O)Nc1ccc(F)cc1)CC31CN(Cc2ccc(F)cc2)C1`?
KDM4C inh: -0.2; Pf Dd2 growth: -67.2

How did CC(C)CC#Cc1ccc2c(c1)O[C@H](CN(C)C(=O)C1CCC1)[C@@H](C)CN([C@@H](C)CO)S2(=O)=O do in these assays?
KDM4C inh: -2.5; T cruzi growth-1: 106.0*; Pf Dd2 growth: -54.1; T cruzi growth-2: 106.7*; T cruzi growth-3: 83.0; NIH3T3 tox: 15.4; NIH3T3 tox 2: 103.9*

How did Cc1nn(Cc2ccc(F)cc2)c(C)c1NC(=O)c1cc(-c2cccnc2)nc2c(Cl)cccc12 do in these assays?
IDH1 R132H inh: -0.2

Results for Cc1cc(C)n(CC(O)COc2ccc(C(=O)c3ccc(Cl)cc3)cc2)n1 (configuration not stated) ?
IDH1 R132H inh: -0.3

Results for COc1cccc(-c2ccc(C#N)c(SCC(=O)Nc3ccccc3Br)n2)c1 ?
IDH1 R132H inh: -0.5

What do the screens show for `COc1cccc(NC(=O)N(C)C[C@H]2Oc3cc(C#Cc4ccncc4)ccc3S(=O)(=O)N([C@H](C)CO)C[C@H]2C)c1`?
KDM4C inh: -1.8; T cruzi growth-1: 56.3; Pf Dd2 growth: -46.7; IDH1 R132H inh: 0.4

What do the screens show for `CC(C)C#Cc1ccc2c(c1)O[C@@H](CN(C)Cc1cccnc1)[C@H](C)CN([C@H](C)CO)S2(=O)=O`?
KDM4C inh: 0.5; T cruzi growth-1: 100.0*; Pf Dd2 growth: -61.4; T cruzi growth-2: 98.8*; T cruzi growth-3: 91.8; NIH3T3 tox: 40.1*; NIH3T3 tox 2: 105.6*

Results for Cn1c(SCC(=O)Nc2cccc3ccccc23)nnc1-c1ccc(F)cc1 ?
IDH1 R132H inh: 0.5

What do the screens show for `COc1ccccc1-c1ccc2c(c1)[C@H]1[C@H](CCN1C(=O)C1CCCC1)[C@H](CO)N2`?
Pf Dd2 growth: -75.2

How did O=S(=O)(Cc1ccccc1)N1CCCCN2[C@@H](CO)[C@H](c3ccc(-c4ccc(F)cc4)cc3)[C@@H]2C1 do in these assays?
KDM4C inh: -1.4; T cruzi growth-1: 94.4; Pf Dd2 growth: -31.1

Results for COC(=O)c1c(NC(=O)CSc2ncnc3sc(C)c(C)c23)sc(C)c1C ?
IDH1 R132H inh: 0.5

Results for CCCC#Cc1ccc([C@@H]2[C@H](C#N)N(C(=O)C3CCC3)[C@H]2CO)cc1 ?
KDM4C inh: -0.1; T cruzi growth-1: inconclusive; Pf Dd2 growth: -46.1; T cruzi growth-2: 100.8*; T cruzi growth-3: 104.6*; NIH3T3 tox: 26.2; NIH3T3 tox 2: 29.7*

What do the screens show for `C[C@H]1CN([C@@H](C)CO)C(=O)c2cc(C#Cc3ccccn3)cnc2O[C@H]1CN(C)Cc1ccncc1`?
KDM4C inh: 3.3; T cruzi growth-1: 44.0; Pf Dd2 growth: 10.9; IDH1 R132H inh: 3.5

What do the screens show for `C[C@H]1CN([C@@H](C)CO)C(=O)Cc2cc(NC(=O)Cc3cn(C)c4ccccc34)ccc2O[C@H]1CN(C)Cc1ccc(Cl)c(Cl)c1`?
KDM4C inh: -1.9; T cruzi growth-1: 100.1*; Pf Dd2 growth: -58.7; IDH1 R132H inh: -22.8; T cruzi growth-2: 106.8*; T cruzi growth-3: 56.9; NIH3T3 tox: -7.1; NIH3T3 tox 2: -3.1

What do the screens show for `COc1ccc(-c2ccc([C@H]3[C@H](C#N)N(C(=O)NC4CCCCC4)[C@H]3CO)cc2)cc1`?
KDM4C inh: -2.7; T cruzi growth-1: 101.3*; Pf Dd2 growth: -24.3; T cruzi growth-2: 101.8*; T cruzi growth-3: 56.4; NIH3T3 tox: 26.0; NIH3T3 tox 2: 75.5*

How did CN1C(=O)c2cc(NC(=O)c3ccc(F)c(F)c3)ccc2OC[C@@H]2O[C@@H](CC(=O)N[C@@H]3CCN(Cc4ccccc4)C3)CC[C@@H]21 do in these assays?
KDM4C inh: -1.2; T cruzi growth-1: 111.8*; T cruzi growth-2: 102.3*; T cruzi growth-3: 85.5; NIH3T3 tox: 31.9; NIH3T3 tox 2: 38.9*

Results for Cc1ccc(S(=O)(=O)Nc2ccc3c(c2)C(=O)N([C@H](C)CO)C[C@H](C)[C@H](CN(C)C(=O)Nc2cccc4ccccc24)OCCCC[C@H](C)O3)cc1 ?
KDM4C inh: -0.3; T cruzi growth-1: 91.6; Pf Dd2 growth: -66.6
